Reference: ChEMBL document CHEMBL1155841, “Methyl (11aS)-1,2,3,5,11,11a-hexahydro-3,3-dimethyl-1-oxo-6H-imidazo-[3',4':1,2]pyridin[3,4-b]indol-2-substituted acetates: synthesis and three-dimensional quantitative structure-activity relationship investigation as a class of novel vasodilators” (2008)

species: Rattus norvegicus; assay: Vasorelaxation activity against noradrenaline-induced hypertonic contraction in Wistar rat aorta strips; assay type: functional
Outline: (§1)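 Aortic strips first contracted with 59 µM noradrenaline, then washed out and stabilized for 30 min. After fresh solution, 59 µM NE was re-added, and peak contraction was taken as 100%. Test agent, dissolved in ethanol, was then added, with ethanol alone as vehicle control. Percent relaxation of the NE contraction was recorded as activity, given as mean ± SD, n = 6.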

For `COC(=O)[C@H](C)N1C(=O)[C@@H]2Cc3c([nH]c4ccccc34)CN2C1(C)C`, the Activity was “Dose-dependent effect”.
`CCC(C)[C@@H](C(=O)OC)N1C(=O)[C@@H]2Cc3c([nH]c4ccccc34)CN2C1(C)C` (some centres undefined) was tested, and the Activity was “Dose-dependent effect”.
For `COC(=O)[C@H](Cc1c[nH]c2ccccc12)N1C(=O)[C@@H]2Cc3c([nH]c4ccccc34)CN2C1(C)C`, the Activity was “Dose-dependent effect”.

species: Rattus norvegicus; assay: Vasorelaxation activity against noradrenaline-induced hypertonic contraction in Wistar rat aorta strips at 5 mM; assay type: functional; set-up: scale not given: the % may be the effect or the level left; outline: as §1

Compared with `COC(=O)[C@H](Cc1ccc(O)cc1)NC(=O)[C@@H]1Cc2c([nH]c3ccccc23)CN1C(=O)OC(C)(C)C`, `COC(=O)[C@H](Cc1ccccc1)NC(=O)[C@@H]1Cc2c([nH]c3ccccc23)CN1C(=O)OC(C)(C)C` is lower in Activity: 7.4% for the first, 0% for the second.

Compared with `COC(=O)[C@H](C)NC(=O)[C@@H]1Cc2c([nH]c3ccccc23)CN1C(=O)OC(C)(C)C`, `COC(=O)[C@@H](NC(=O)[C@@H]1Cc2c([nH]c3ccccc23)CN1C(=O)OC(C)(C)C)C(C)C` is lower in Activity: 18.8% for the first, 8.9% for the second.

`COC(=O)C[C@H](NC(=O)[C@@H]1Cc2c([nH]c3ccccc23)CN1C(=O)OC(C)(C)C)C(=O)OC` and `COC(=O)CC[C@H](NC(=O)[C@@H]1Cc2c([nH]c3ccccc23)CN1C(=O)OC(C)(C)C)C(=O)OC` are the same in Activity: 0% for the first, 0% for the second.

Going from `COC(=O)[C@H](Cc1c[nH]cn1)NC(=O)[C@@H]1Cc2c([nH]c3ccccc23)CN1C(=O)OC(C)(C)C` to `COC(=O)[C@H](CO)NC(=O)[C@@H]1Cc2c([nH]c3ccccc23)CN1C(=O)OC(C)(C)C`, the Activity rises from 0% to 6.1%.

`COC(=O)[C@H](CC(N)=O)NC(=O)[C@@H]1Cc2c([nH]c3ccccc23)CN1C(=O)OC(C)(C)C` and `COC(=O)[C@H](CCC(N)=O)NC(=O)[C@@H]1Cc2c([nH]c3ccccc23)CN1C(=O)OC(C)(C)C` are the same in Activity: 0% for the first, 0% for the second.

Compared with `COC(=O)[C@H](CCCNC(=N)N)NC(=O)[C@@H]1Cc2c([nH]c3ccccc23)CN1C(=O)OC(C)(C)C`, `COC(=O)[C@H](CCSC)NC(=O)[C@@H]1Cc2c([nH]c3ccccc23)CN1C(=O)OC(C)(C)C` is lower in Activity: 11.3% for the first, 6% for the second.

Compared with `CN1CC(=O)N2[C@H](c3ccc4c(c3)OCO4)c3[nH]c4ccccc4c3C[C@@H]2C1=O` [TADALAFIL], `COC(=O)[C@H](Cc1c[nH]c2ccccc12)NC(=O)[C@@H]1Cc2c([nH]c3ccccc23)CN1C(=O)OC(C)(C)C` is lower in Activity: 89.9% for the first, 15.2% for the second.

First: COC(=O)CNC(=O)[C@@H]1Cc2c([nH]c3ccccc23)CN1C(=O)OC(C)(C)C
Second: COC(=O)[C@@H](NC(=O)[C@@H]1Cc2c([nH]c3ccccc23)CN1C(=O)OC(C)(C)C)C(C)O (some centres undefined)
The Activity of the first is higher: 13.5% for the first, 0% for the second.

First: COC(=O)[C@H](CC(C)C)NC(=O)[C@@H]1Cc2c([nH]c3ccccc23)CN1C(=O)OC(C)(C)C
Second: CCC(C)[C@H](NC(=O)[C@@H]1Cc2c([nH]c3ccccc23)CN1C(=O)OC(C)(C)C)C(=O)OC (some centres undefined)
The Activity of the first is lower: 7.8% for the first, 10.9% for the second.

species: Rattus norvegicus; assay: Vasorelaxation activity against noradrenaline-induced hypertonic contraction in Wistar rat aorta strips at 50 uM; assay type: functional; set-up: scale not given: the % may be the effect or the level left; outline: as §1

First: COC(=O)[C@H](C)N1C(=O)[C@@H]2Cc3c([nH]c4ccccc34)CN2C1(C)C
Second: COC(=O)[C@H](C(C)C)N1C(=O)[C@@H]2Cc3c([nH]c4ccccc34)CN2C1(C)C
The Activity of the first is higher: 91.8% for the first, 24.2% for the second.

First: COC(=O)[C@H](CCSC)N1C(=O)[C@@H]2Cc3c([nH]c4ccccc34)CN2C1(C)C
Second: COC(=O)[C@H](CO)N1C(=O)[C@@H]2Cc3c([nH]c4ccccc34)CN2C1(C)C
The Activity of the first is lower: 15.1% for the first, 16.9% for the second.

First: CCC(C)[C@@H](C(=O)OC)N1C(=O)[C@@H]2Cc3c([nH]c4ccccc34)CN2C1(C)C (some centres undefined)
Second: COC(=O)[C@H](C(C)O)N1C(=O)[C@@H]2Cc3c([nH]c4ccccc34)CN2C1(C)C (some centres undefined)
The Activity of the first is higher: 34% for the first, 0% for the second.

First: COC(=O)[C@H](Cc1ccc(O)cc1)N1C(=O)[C@@H]2Cc3c([nH]c4ccccc34)CN2C1(C)C
Second: COC(=O)[C@H](Cc1ccccc1)N1C(=O)[C@@H]2Cc3c([nH]c4ccccc34)CN2C1(C)C
The Activity of the first is higher: 16.3% for the first, 0% for the second.

Going from `COC(=O)[C@H](CCCNC(=N)N)N1C(=O)[C@@H]2Cc3c([nH]c4ccccc34)CN2C1(C)C` to `COC(=O)[C@H](CCC(N)=O)N1C(=O)[C@@H]2Cc3c([nH]c4ccccc34)CN2C1(C)C`, the Activity falls from 36.7% to 0%.

Compared with `COC(=O)C[C@@H](C(=O)OC)N1C(=O)[C@@H]2Cc3c([nH]c4ccccc34)CN2C1(C)C`, `COC(=O)CC[C@@H](C(=O)OC)N1C(=O)[C@@H]2Cc3c([nH]c4ccccc34)CN2C1(C)C` is higher in Activity: 6.3% for the first, 9.9% for the second.

Going from `COC(=O)[C@H](Cc1c[nH]c2ccccc12)N1C(=O)[C@@H]2Cc3c([nH]c4ccccc34)CN2C1(C)C` to `COC(=O)[C@H](Cc1c[nH]cn1)N1C(=O)[C@@H]2Cc3c([nH]c4ccccc34)CN2C1(C)C`, the Activity falls from 63.5% to 0%.

Compared with `CC(=O)OCC[N+](C)(C)C` [ACETYLCHOLINE], `COC(=O)[C@H](CC(C)C)N1C(=O)[C@@H]2Cc3c([nH]c4ccccc34)CN2C1(C)C` is lower in Activity: 42.3% for the first, 15.7% for the second.

First: COC(=O)[C@H](CC(N)=O)N1C(=O)[C@@H]2Cc3c([nH]c4ccccc34)CN2C1(C)C
Second: COC(=O)CN1C(=O)[C@@H]2Cc3c([nH]c4ccccc34)CN2C1(C)C
The Activity of the first is lower: 0% for the first, 45.5% for the second.
